Results on 19 compounds are retold here after ChEMBL document CHEMBL1124570, “2-[[(4-Amino-2-pyridyl)methyl]sulfinyl]benzimidazole H+/K+-ATPase inhibitors. The relationship between pyridine basicity, stability, and activity” (J Med Chem, 1989).

The structures appear in SMILES notation. ≈ marks a conversion by molar mass, not a printed value. A value given as a limit tells only on which side of the number the result lay.

The nature of data set [1]: Dissociation constant at 37 degree Centigrade. Format: physicochemical.
The nature of data set [2]: Half-life at pH 7.4. The format is ADME. Conditions: buffer. An outline of the steps:
(§1)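 Stability at ambient temperature (20 °C) in acetonitrile/phosphate buffer (1:3) adjusted to the stated pH. Initial compound concentration is 1 × 10⁻³ to 3 × 10⁻⁴ M. Loss is followed by reverse-phase C18 HPLC with UV detection at 280 nm. t1/2 comes from linear regression of ln(concentration) vs time (h).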

For data set [3], the system named is Canis familiaris. The experiment in a line: Inhibition of histamine-stimulated gastric acid secretion in conscious Heidenhain pouch dog after intravenous administration. The format is functional. Conditions: Canis lupus familiaris, Stomach. An outline of the steps: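 Conscious dog with a Heidenhain pouch made 1-3 years earlier. Acid secretion is stimulated by i.v. histamine at 0.5 μmol/(kg·h). Juice is collected by gravity every 15 min and titrated to pH 7.4 with 0.1 N NaOH. Inhibitor is given i.v. at submaximal plateau. % inhibition compares the peak-inhibition sample with the pre-dose sample. ED50 uses three doses × three dogs, with 95% confidence limits (n = 9).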

The test system of data set [4] is Rattus norvegicus. The experiment in a line: Inhibition of histamine-stimulated gastric acid secretion in lumen perfused anesthetized rat after intraduodenal administration. The note with it: Stomach. The format is functional. Put shortly: (§2)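 Anaesthetized rat with stomach lumen perfusion. Effluent H⁺ activity is monitored continuously with a microflow glass electrode. Secretion is driven by i.v. histamine infusion at 0.25 μmol/(kg·min). Inhibitor is given i.v. or i.d. once a submaximal plateau is reached. % inhibition compares peak inhibition with the pre-dose plateau. ED50 uses three dose levels, three animals per dose.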

Data set [5] has as its system Rattus norvegicus. The experiment in a line: Inhibition of histamine-stimulated gastric acid secretion in lumen perfused anesthetized rat after intravenous administration. The format is functional. Conditions: Stomach. An outline of the steps:
as §2

Data set [6] can be described thus: Half-life at pH 1.0. The format is ADME. Conditions: buffer. An outline of the steps:
as §1

The test system of data set [7] is Canis familiaris. The experiment in a line: Percent inhibition of histamine-stimulated gastric acid secretion in Heidenhain pouch dog after intraduodenal administration of compound (1 umol/kg). Format: functional, Canis lupus familiaris, Stomach. Put shortly:
(§3)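 Heidenhain pouch dog with i.v. histamine at 0.5 μmol/(kg·h). Juice is collected every 15 min and acid output is found by titration to pH 7.4. Compound is given intraduodenally via a chronic duodenal cannula at submaximal plateau. Value is peak inhibition or mean plateau inhibition over 1 to 2½ h, mean of n = 4 dogs ± SEM.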

The subject of data set [8] is Rattus norvegicus. As to the kind of experiment: Inhibition of histamine-stimulated gastric acid secretion in lumen perfused anesthetized rat after intravenous administration; Poor solubility. The format is functional, organism-based. The note with it: Stomach. An outline of the steps:
as §2

Data set [9] concerns Canis familiaris. As to the kind of experiment: Percent inhibition of histamine-stimulated gastric acid secretion in Heidenhain pouch dog after intraduodenal administration of compound (2 umol/kg). The format is functional, Canis lupus familiaris, Stomach. Put shortly:
as §3

Data set [10] in a line: Solubility in water at pH 10.
Data set [11] is described as follows: Partition coefficient at 37 degree Celsius at pH 7.4. The note with it: octanol/water. The format is physicochemical.
Data set [12] concerns Rattus norvegicus. The experiment in a line: Inhibition of histamine-stimulated gastric acid secretion in lumen perfused anesthetized rat after intravenous administration of 1 umol/kg. Format: functional. The note with it: Stomach. An outline of the steps:
as §2

Data set [13] in a line: Partition coefficient at 37 degrees Celsius at pH 7.4. The format is physicochemical. Conditions: octanol/water.
Data set [14] in a line: Dissociation constant at 37 degrees Centigrade. The format is physicochemical.
For data set [15], the system named is Rattus norvegicus. The experiment in a line: Inhibition of histamine-stimulated gastric acid secretion in lumen perfused anesthetized rat after intravenous administration of 1 umol/kg. The format is functional. The note with it: Stomach. An outline of the steps: as §2

`COc1ccc2[nH]c([S+]([O-])Cc3cc(N4CCCC4)c(Br)cn3)nc2c1` (stereo not given) came in with a pKa in data set [1] of 6.92. In [2], this compound showed a half-life of 49 h.

In the case of `COc1ccc2[nH]c([S+]([O-])Cc3cc(N4CCOCC4)c(F)cn3)nc2c1` (stereo not given), the median effective dose (ED50) with Canis familiaris [3] is 5.07 µmol/kg; with Rattus norvegicus [4], 0.65 µmol/kg. For the same compound, in data set [1], the pKa worked out at 5.72. The half-life in data set [2] is 418 h.

`COc1ccc2[nH]c([S+]([O-])Cc3ncc(C)c(N4CCOCC4)c3Cl)nc2c1` (stereo not given) yielded a pKa in data set [1] of 5.32. In [2], this compound gave a half-life above 3000 h.

The compound `COc1ccc2[nH]c([S+]([O-])Cc3nccc(N4CCOCC4)c3F)nc2c1` (stereo not given) yielded a pKa in data set [1] of 5.89. The same compound had a half-life in data set [2] of 144 h. For the same compound, in the data set on Rattus norvegicus [4], it took a dose of 3.2 µmol/kg to reach the 50% effect level (ED50).

As for `COc1ccc2[nH]c([S+]([O-])Cc3nccc(N(C)C)c3Cl)nc2c1` (stereo not given), the ED50 with Canis familiaris [3] was 0.26 µmol/kg; in the data set with Rattus norvegicus [5] it was 0.44 µmol/kg; in the data set on Rattus norvegicus [4], 0.38 µmol/kg. This compound showed a half-life in data set [2] of 17 h.

Consider `COc1ccc2[nH]c([S+]([O-])Cc3cc(N(C)C)c(Cl)cn3)nc2c1` (stereo not given), for which the ED50 in the data set with Canis familiaris [3] was determined as 0.77 µmol/kg; in the data set with Rattus norvegicus [5], 1.32 µmol/kg. Also, in data set [2], the half-life is 96 h.

`COc1ccc2[nH]c([S+]([O-])Cc3ncc(C)c(N(C)C)c3Cl)nc2c1` (stereo not given): the half-life is 1 min in [6] and 432 h in data set [2]. Moreover, the median effective dose (ED50) with Rattus norvegicus [5] is 0.34 µmol/kg; in the data set on Rattus norvegicus [4] it was 1.48 µmol/kg. Further, the pKa in data set [1] was found to be 5.92. In addition, in the data set on Canis familiaris [7], the Inhibition was 67%.

`COc1ccc2[nH]c([S+]([O-])Cc3nccc(N4CCCCC4)c3Cl)nc2c1` (stereo not given): the 50% effective dose (ED50) with Canis familiaris [3] came to 1.16 µmol/kg; in the data set with Rattus norvegicus [4], 7.72 µmol/kg. The compound further returned a pKa in [1] of 5.95. The half-life in [2] was 175 h.

Regarding `COc1ccc2[nH]c([S+]([O-])Cc3nccc(N4CCCC4)c3Cl)nc2c1` (stereo not given), the median effective dose (ED50) entry in the data set with Rattus norvegicus [8] is “Poor solubility”. Further, the pKa in data set [1] was determined as 7.58. Moreover, in [2], the half-life is 36 h.

Regarding `COc1ccc2[nH]c([S+]([O-])Cc3nccc(N4CCCCC4)c3Br)nc2c1` (stereo not given), the 50% effective dose (ED50) in the data set on Rattus norvegicus [5] is 0.85 µmol/kg. Further, in [2], the half-life was 300 h.

Consider `COc1ccc2[nH]c([S+]([O-])Cc3nccc(N4CCOCC4)c3Cl)nc2c1` (stereo not given), for which the half-life in data set [6] was 1 min; in data set [2], 1300 h. Further, the 50% effective dose (ED50) with Canis familiaris [3] is 1.01 µmol/kg; in the data set with Rattus norvegicus [4], 1.14 µmol/kg. The pKa in data set [1] worked out at 5.28. This compound also returned an Inhibition with Canis familiaris [9] of 48%. The compound further had a solubility in data set [10] of 15 mg/mL (≈ 36.9 mM). In [11], the pH-dependent lipophilicity (logD) came out at 1.81.

Turning to `COc1ccc2[nH]c([S+]([O-])Cc3nccc(N(C)C)c3F)nc2c1` (stereo not given), the pKa in [1] was 7.12. Also, the half-life in data set [2] is 11 h.

Consider `COc1ccc2[nH]c([S+]([O-])Cc3ncc(C)c(N4CCCCC4)c3Cl)nc2c1` (stereo not given), for which, in [2], the half-life is 444 h. The ED50 in the data set on Rattus norvegicus [4] was 2.51 µmol/kg.

`COc1ccc2[nH]c([S+]([O-])Cc3cc(N(C)C)c(F)cn3)nc2c1` (stereo not given) gave an inhibition in vivo at 1 µmol/kg with Rattus norvegicus [12] of 37%. The pKa in [1] turned out to be 6.96. The half-life in data set [2] is 26 h.

For the compound `COc1ccc2[nH]c([S+]([O-])Cc3cc(N4CCCCC4)c(Br)cn3)nc2c1` (stereo not given), the results for the median effective dose (ED50) in the data set on Canis familiaris [3] and in the data set on Rattus norvegicus [4] were 2.94 µmol/kg and 1.05 µmol/kg, respectively. For the same compound, in data set [1], the pKa turned out to be 5.4. This compound showed a half-life in data set [2] of 864 h.

Turning to `COc1ccc2[nH]c([S+]([O-])Cc3ncc(C)c(OC)c3C)nc2c1` (stereo not given) [OMEPRAZOLE], the half-life in data set [6] was 2 min; in data set [2], 456 h. This compound also registered a logD in data set [13] of 2.18. This compound also had a 50% effective dose (ED50) in the data set with Canis familiaris [3] of 0.2 µmol/kg. The compound also came in with an Inhibition in the data set on Canis familiaris [7] of 53%. In data set [14], this compound returned a pKa of 6.29.

In turn, `COc1ccc2[nH]c([S+]([O-])Cc3ncc(C)c(N4CCCC4)c3Cl)nc2c1` (stereo not given) registered an ED50 in the data set with Canis familiaris [3] of 0.57 µmol/kg. For the same compound, in [2], the half-life was 60 h.

In turn, `COc1ccc2[nH]c([S+]([O-])Cc3cc(N4CCOCC4)c(Br)cn3)nc2c1` (stereo not given) showed an inhibition in vivo at 1 µmol/kg with Rattus norvegicus [15] of 14%.

For the compound `COc1ccc2[nH]c([S+]([O-])Cc3cc(N(C)C)c(Br)cn3)nc2c1` (stereo not given), the results for the 50% effective dose (ED50) with Rattus norvegicus [5] and in the data set with Rattus norvegicus [4] were 0.26 µmol/kg and 1.75 µmol/kg, respectively. In data set [1], the pKa turned out to be 5.8. Moreover, in data set [2], the half-life was 101 h.
